From PubChem BioAssay
The list is not random: actives were taken first. Their share in the collection is about 2.3%.
DDE Tn6 FP inh = DD(E)-Tn6 binding inhibition, primary FP screen | inhibition, % at 8.3 µM | Fibrin DD(E) TRITC-Tn6 fluorescence polarization displacement | actives 0.21% (n = 370,000) | AID 720509 | P02675;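 active = inhibition above a per-campaign cutoff: mean of compounds within control limits plus 3 SD, cut at about 15% in these data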;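 also: 0% = median of all compound wells on the plate and 100% = blocking peptide control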
PLC-beta3 inh = blocks human PLC-beta3 enzyme activity; Q01970; inhibition, % at 12.2 µM; actives 0.18% (n = 370,000); Purified PLC-beta3, fluorogenic substrate, fluorescence; AID 720704; in the data active = inhibition above about 11%;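 also: 0% = median of compound wells on plate and 100% = full blocker control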
ADAM17 inh = inhibitors of human ADAM17; actives 0.83% (n = 370,000); inhibition, % at 6.95 µM; recombinant ADAM17, EDANS/DABCYL FRET peptide cleavage;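 active = inhibition above the mean of compounds lying between control limits plus 3 SD, set per campaign, cut at about 8.5% in these data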;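 also: 0% = DMSO-only wells as the low control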
ADAM10 inh = ADAM10 inhibition, QFRET primary screen; O14672; recombinant ADAM10, EDANS/DABCYL FRET peptide cleavage, 3 h; inhibition, % at 7 µM; actives 0.62% (n = 370,000); AID 720582;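 active = inhibition above a per-campaign cutoff equal to the mean of compounds falling between control-based bounds plus 3 SD, cut at about 20% in these data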;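 also: 0% = DMSO wells while the 100% control is not disclosed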
Tn7 DDE FP = inhibitors of Tn7 peptide binding to human fibrin DD(E); FP displacement of FITC-Tn7 peptide from fibrin DD(E); 0% = median of compound wells per plate; inhibition, % at 8.3 µM; actives 0.13% (n = 370,000);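 active = inhibition above the mean of compounds falling within the control limits plus 3 SD of them, cut at about 14% in these data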;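 also: 0% = plate median of compound wells and 100% = 10 µM Aha-Tn7 peptide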
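Test system: human clot-derived fibrin DD(E) complex / Quantity: 2 µM final DD(E) protein / Incubation: 10 min plus 3 h, room temperature / Measured by: fluorescence polarization / Benchmarks: high control of 10 µM Aha-Tn7 peptide / Replicates: singlicate testing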
PLCg1 inh = PLC-gamma1 (human) inhibition, primary screen; P19174; purified PLC-gamma1, fluorogenic substrate, fluorescence; inhibition, % at 12.2 µM; actives 0.84% (n = 370,000); in the data active = inhibition above about 9.5%
Target sequence (P19174 whole entry, looked up): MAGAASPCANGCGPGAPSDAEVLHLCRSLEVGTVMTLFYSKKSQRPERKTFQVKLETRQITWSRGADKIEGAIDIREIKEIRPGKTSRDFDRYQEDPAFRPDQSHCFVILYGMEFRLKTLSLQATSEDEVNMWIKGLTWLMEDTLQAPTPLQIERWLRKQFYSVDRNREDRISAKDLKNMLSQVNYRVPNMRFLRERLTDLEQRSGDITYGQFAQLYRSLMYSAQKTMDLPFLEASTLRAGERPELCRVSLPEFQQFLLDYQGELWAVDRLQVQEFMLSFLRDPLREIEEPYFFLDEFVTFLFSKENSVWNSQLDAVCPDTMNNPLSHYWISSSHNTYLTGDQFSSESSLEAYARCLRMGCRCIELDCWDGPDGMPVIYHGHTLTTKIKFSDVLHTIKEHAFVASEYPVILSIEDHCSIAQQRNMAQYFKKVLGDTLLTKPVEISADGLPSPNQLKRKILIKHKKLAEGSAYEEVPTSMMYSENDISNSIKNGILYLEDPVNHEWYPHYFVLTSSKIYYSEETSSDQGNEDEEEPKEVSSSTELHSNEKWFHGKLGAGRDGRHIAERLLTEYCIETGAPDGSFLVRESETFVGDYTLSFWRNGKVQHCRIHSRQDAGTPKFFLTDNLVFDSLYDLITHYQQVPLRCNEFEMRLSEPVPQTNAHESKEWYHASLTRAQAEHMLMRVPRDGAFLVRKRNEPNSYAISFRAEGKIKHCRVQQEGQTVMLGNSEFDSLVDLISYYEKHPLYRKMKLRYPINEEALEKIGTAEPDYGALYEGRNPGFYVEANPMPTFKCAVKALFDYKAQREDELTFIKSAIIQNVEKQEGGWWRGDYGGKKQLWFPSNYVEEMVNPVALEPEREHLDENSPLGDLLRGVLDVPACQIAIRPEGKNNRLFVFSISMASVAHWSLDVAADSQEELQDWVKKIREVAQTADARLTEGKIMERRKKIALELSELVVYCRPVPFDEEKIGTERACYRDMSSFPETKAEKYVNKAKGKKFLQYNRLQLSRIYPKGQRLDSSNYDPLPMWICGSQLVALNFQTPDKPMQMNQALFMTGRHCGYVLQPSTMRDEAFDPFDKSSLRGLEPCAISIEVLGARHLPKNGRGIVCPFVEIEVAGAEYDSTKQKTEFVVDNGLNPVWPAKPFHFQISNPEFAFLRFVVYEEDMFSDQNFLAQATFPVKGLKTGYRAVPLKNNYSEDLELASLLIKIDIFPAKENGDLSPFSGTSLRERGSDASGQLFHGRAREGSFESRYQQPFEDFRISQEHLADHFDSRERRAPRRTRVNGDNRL
ADAM10 confirm = confirmation of inhibitors of human ADAM10; shares compounds with ADAM10 inh; inhibition, % at 6.95 µM; ADAM10 QFRET peptide cleavage, EDANS fluorescence; actives 1% (n = 2,100);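 active = inhibition above about 20% chosen separately for each screening run, limit read from the data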;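 also: 0% = DMSO wells and 100% = marimastat wells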
ADAM17 counter = ADAM17 inhibition, counter-screen for ADAM10 exosite hits | shares compounds with ADAM10 inh | ADAM17 QFRET peptide cleavage, EDANS fluorescence | inhibition, % at 6.95 µM | actives 0.5% (n = 2,100);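 active = mean triplicate inhibition above the solvent-only control wells' mean plus 3 SD, cut at about 12% in these data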;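 also: 0% = DMSO wells and 100% = marimastat wells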
ADAM10 counter = counter-screen for ADAM17 exosite inhibitors: inhibitors of human ADAM10; AID 743256; recombinant ADAM10, EDANS/DABCYL FRET peptide cleavage, 3 h; actives 47% (n = 2,900); inhibition, % at 6.95 µM; shares compounds with ADAM17 inh;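 active = mean inhibition over the triplicate runs exceeds the activity threshold set in the earlier primary screen, cut at about 20% in these data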;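 also: 0% = DMSO wells and 100% = marimastat wells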
ADAM17 confirm = confirmation of inhibitors of human ADAM17. shares compounds with ADAM17 inh. recombinant ADAM17, EDANS/DABCYL QFRET peptide cleavage. inhibition, % at 6.95 µM. actives 65% (n = 2,900);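 active = mean inhibition across replicates above the hit cutoff set in the primary screen, cut at about 8.5% in these data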;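 also: 0% = DMSO wells and 100% = marimastat wells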
The depositor's hits bear a star; / = no result shown.

SMILES | DDE Tn6 FP inh | PLC-beta3 inh | ADAM17 inh | ADAM10 inh | Tn7 DDE FP | PLCg1 inh | ADAM10 confirm | ADAM17 counter | ADAM10 counter | ADAM17 confirm
CC(C)(C)OC(=O)CNC(=O)c1[nH]cnc1C(=O)NC(c1ccccc1)c1ccccc1 | -3 | 7 | 16* | 27* | -5 | 9 | 5 | 2 | 24* | 14*
Fc1c(F)c(C(F)(F)F)c(F)c(F)c1N/N=C\c1cccs1 | -11 | 2 | 9.8* | 24* | -5 | 2 | 14 | 4 | 32* | 19*
C=CCNC(=O)CN(C(=O)Cc1ccc(Cl)nc1)c1cccc(Br)c1 | 5 | -1 | -2 | -3 | -5 | 1 | / | / | / | /
COc1ccccc1NC(C)=O | -7 | 5 | 1 | 4 | 3 | 1 | / | / | / | /
CC1(Cc2ccc(C(F)(F)F)o2)C(=O)Nc2ccc(-c3cccc(C(F)(F)F)c3)cc21 (centres undefined) | 7 | -1 | 17* | 28* | -3 | 3 | 14 | 5 | 32* | 21*
CC(C)c1ccc(NC(=O)c2cc(S(=O)(=O)NCC3COc4ccccc4O3)ccc2F)cc1 (centres undefined) | -3 | 0 | 10.0* | 21* | -2 | -3 | 10 | 4 | 38* | 26*
C[C@H](CO)N1C[C@H](C)[C@@H](CN(C)C(=O)Nc2ccccc2)Oc2c(NC(=O)Nc3ccc(C(F)(F)F)cc3)cccc2C1=O | 5 | 4 | 12* | 26* | -4 | 3 | 2 | 0 | 37* | 19*
Cc1ccccc1N=C1NC(=O)/C(=C/c2cccn2C)S1 | -1 | -18 | 9.9* | 27* | 4 | -2 | -1 | 6 | 17 | 13*
COc1ccc(C(=O)C2CCCN(C(=O)Cn3ccc(C)n3)C2)cc1OC (centres undefined) | -2 | -5 | -4 | -7 | 0 | 3 | / | / | / | /
COC(=O)[C@H]1C[C@@]2(c3ccccc3)c3ccccc3N(S(=O)(=O)c3ccccc3)[C@H]2N1 | -4 | 4 | -1 | -2 | 6 | 5 | / | / | / | /
O=[N+]([O-])c1cccc(OCCCN2CCC(C(O)(c3ccccc3)c3ccccc3)CC2)c1 | 1 | 2 | 1 | 4 | 0 | 1 | / | / | / | /
Cc1c(NC(=O)c2ccc3c(c2)OCO3)cccc1-c1nc2ccccc2o1 | 0 | -2 | 5 | -3 | 0 | 7 | / | / | / | /
COc1ccccc1CNC(=O)NCCCN1CCN(c2ccc(F)cc2)CC1 | -4 | -2 | 1 | -12 | -3 | 2 | / | / | / | /
CCCCNS(=O)(=O)c1ccc2nc(SCC(=O)Nc3ccccc3)[nH]c2c1 | -3 | 9 | 9.1* | 23* | -13 | 9 | 3 | -1 | 10 | 3
COC(=O)c1cn(-c2ccc3c(c2)[C@]2(CC(=O)N(C)C2c2ccccc2)C(=O)N3CC(C)C)nn1 (some centres undefined) | -2 | 1 | -3 | -6 | 1 | -2 | / | / | / | /
CN(C)S(=O)(=O)c1ccc(/C(O)=C2/C(=O)C(=O)N(Cc3cccnc3)C2c2ccncc2)cc1 (centres undefined) | 2 | 2 | 0 | -4 | 4 | 0 | / | / | / | /
O=C(C(=Cc1ccc(F)cc1)c1ccccc1)c1ccc(O)cc1 | 3 | 1 | 9.6* | 24* | 7 | -1 | 4 | 1 | 27* | 11*
COC(=O)C1CN(CC(C)C)CCS(=O)(=O)N1Cc1ccc(Cl)cc1 (centres undefined) | -4 | 4 | 1 | 12 | -5 | 1 | / | / | / | /
CC(C)C[C@H](NC(=O)c1nc[nH]c1C(=O)N[C@@H](CC(C)C)C(=O)OC(C)(C)C)C(=O)OCc1ccccc1 | -1 | 3 | 2 | 6 | 7 | 1 | / | / | / | /
O=C1C=C(/C=C/C2C=CC=CC2)C[C@@H](c2ccc(Cl)cc2)C1 (some centres undefined) | -13 | 4 | 13* | 27* | -7 | 6 | 6 | 1 | -3 | 6
O=C(Nc1ccc(Cl)c(Cl)c1)OCCNC(=O)c1cccc(Cl)c1 | -2 | -1 | 9.0* | 28* | -3 | -1 | 5 | 1 | 28* | 16*
COc1ccc(NC(=O)Cn2nnc(-c3ccccc3)c2COc2ccc3ccccc3c2)cn1 | -8 | -1 | 12* | 20* | 5 | 1 | 11 | 4 | 31* | 17*
N=c1c2c(ncn1Cc1ccco1)Oc1ccc3ccccc3c1C2c1ccccc1 (centres undefined) | -7 | -7 | 11* | 20* | -4 | -1 | 7 | 2 | 19 | 12*
O=C(Cc1ccc(Br)cc1)Nc1cccc(S(=O)(=O)N2CCCCC2)c1 | -14 | 9 | 12* | 23* | 1 | 3 | 3 | 2 | 7 | 6
C[C@H](NC(=O)c1nc[nH]c1C(=O)NC(c1ccccc1)c1ccccc1)C(=O)OC(C)(C)C | -14 | 4 | 14* | 24* | -2 | 4 | 3 | 2 | 43* | 24*
Cc1occc1-c1nnc(SCC(=O)Nc2ccncc2)n1-c1ccccc1 | -4 | -1 | -1 | -2 | -4 | 2 | / | / | / | /
O=C(Nc1ccc(C(F)(F)F)cc1)c1cc(S(=O)(=O)NCC2COc3ccccc3O2)ccc1F (centres undefined) | -5 | 0 | 13* | 25* | -1 | 0 | 5 | 2 | 51* | 24*
CCCn1c(SCC(=O)N2c3ccccc3Sc3ccccc32)nc2ccccc21 | -9 | 5 | 10* | 26* | -1 | 5 | 3 | 0 | 17 | 11*
